Results taken from ChEMBL document CHEMBL3351969, “Chalcone based azacarboline analogues as novel antitubulin agents: design, synthesis, biological evaluation and molecular modelling studies” (Eur J Med Chem, 2014).
Calls of active or inactive are those of the source. The rule behind the calls is not given here.

Legend:
Format in all cases: functional
[1] = system: THP-1; test: Cytotoxicity against human THP1 cells assessed as growth inhibition at 50 uM after 48 hrs by sulforhodamine B assay; details: for inhibition of growth at 50 µM: THP-1, 48 h, read-out: GI
Summary of the method: (§1)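 Single-point SRB screen at 50 µM. Cells were seeded and grown 24 h at 37°C in a CO2 incubator, then exposed to compound in complete medium for 48 h. Cells were fixed with 50% TCA for 1 h at 4°C, water-washed, and stained with 0.4% SRB in 1% acetic acid for 30 min. After 1% TCA washes, dye was dissolved in Tris-HCl (0.01 M, pH 10.4) and OD read at 540 nm.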

[2] = system: COLO 205; test: Cytotoxicity against human COLO205 cells assessed as growth inhibition at 50 uM after 48 hrs by sulforhodamine B assay; details: for inhibition of growth at 50 µM: COLO 205, 48 h, read-out: GI; summary of the method: as §1
[3] = system: HCT-116; test: (§2) Cytotoxicity against human HCT116 cells assessed as growth inhibition at 50 uM after 48 hrs by sulforhodamine B assay; summary of the method: as §1
[4] = system: A549; test: Cytotoxicity against human A549 cells assessed as growth inhibition at 50 uM after 48 hrs by sulforhodamine B assay; details: for inhibition of growth at 50 µM: A549, 48 h, read-out: GI; summary of the method: as §1
[5] = as §2; details: HCT-116, 48 h, read-out: GI; summary of the method: as §1

Row | Compound | growth inhibition (GI) [1] | growth inhibition (GI) [2] | growth inhibition (GI) [3] | growth inhibition (GI) [4] | inhibition of growth at 50 µM [1] | inhibition of growth at 50 µM [2] | inhibition of growth at 50 µM [5] | inhibition of growth at 50 µM [4]
1 | CC(=O)n1c2cccc(I)c2c2cc(-c3ccc(Cl)cc3)nnc21 | inactive | inactive | inactive | inactive |  |  |  | 
2 | CC(=O)n1c2cc(Br)cc(Br)c2c2cc(-c3ccc(Br)cc3)nnc21 | inactive | inactive | inactive | inactive |  |  |  | 
3 | COc1cc(-c2cc3c4c(I)cccc4n(C(C)=O)c3nn2)cc(OC)c1OC |  |  |  |  | 40% | 24% | 23% | 19%
4 | CC(=O)n1c2cc(Br)cc(Br)c2c2cc(-c3cccc4ccccc34)nnc21 |  | inactive | inactive | inactive | 24% |  |  | 
5 | COc1ccc(-c2cc3c4c(Br)cccc4n(C(C)=O)c3nn2)cc1OC |  |  |  |  | 51% | 21% | 23% | 11%
6 | CC(=O)Nc1cccc(-c2cc3c4ccccc4n(C(C)=O)c3nn2)c1 |  |  |  | inactive | 49% | 47% | 48% | 
7 | CC(=O)n1c2cccc(Cl)c2c2cc(-c3ccc(Cl)cc3)nnc21 |  |  |  |  | 19% | 12% | 17% | 5%
8 | COc1cc(-c2cc3c4c(Br)cccc4n(C(C)=O)c3nn2)cc(OC)c1OC |  |  |  |  | 59% | 36% | 43% | 17%
9 | CC(=O)n1c2ccccc2c2cc(-c3ccc(Cl)cc3)nnc21 |  |  |  | inactive | 39% | 35% | 35% | 
10 | CC(=O)Nc1ccccc1-c1cc2c3ccccc3n(C(C)=O)c2nn1 |  |  |  | inactive | 51% | 50% | 49% | 
11 | COc1ccc(-c2cc3c4c(Br)cccc4n(C(C)=O)c3nn2)cc1 |  |  |  |  | 35% | 10% | 17% | 7%
12 | COc1ccc(-c2cc3c4c(I)cccc4n(C(C)=O)c3nn2)cc1OC |  |  |  |  | 33% | 14% | 13% | 11%
13 | CC(=O)n1c2cccc(Br)c2c2cc(-c3ccc4ccccc4c3)nnc21 |  |  |  |  | 40% | 14% | 18% | 8%
14 | CC(=O)n1c2cccc(Br)c2c2cc(-c3cccc4ccccc34)nnc21 |  |  |  |  | 44% | 12% | 18% | 9%
15 | CC(=O)n1c2ccccc2c2cc(-c3ccc(F)cc3)nnc21 |  |  |  | inactive | 42% | 40% | 36% | 
16 | CC(=O)n1c2cccc(Cl)c2c2cc(-c3ccccc3)nnc21 |  |  |  | inactive | 50% | 22% | 29% | 
17 | CC(=O)n1c2ccccc2c2cc(-c3ccc(Br)cc3)nnc21 |  |  |  | inactive | 25% | 20% | 24% | 
18 | CC(=O)n1c2ccccc2c2cc(-c3ccc([N+](=O)[O-])cc3)nnc21 |  |  |  | inactive | 19% | 17% | 19% | 
19 | CC(=O)n1c2cccc(Cl)c2c2cc(-c3ccc[nH]3)nnc21 |  |  |  |  | 53% | 34% | 37% | 16%
